# Legend:
# Format in all cases: functional
# [1] = system: OVCAR-8; assay: Cytotoxicity against human OVCAR8 cells assessed as cell growth at 10 uM after 48 hrs by SRB assay relative to untreated control; details: OVCAR-8, 48 h, read-out: Activity
# Method in brief: (§1)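 NCI-60 one-dose screen: each agent added at 10 µM, cultures incubated 48 h. Endpoint by sulforhodamine B protein-binding dye read spectrophotometrically; growth expressed as percent of untreated control cells.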
# [2] = system: NCI-H322M; assay: Cytotoxicity against human NCI-H322M cells assessed as cell growth at 10 uM after 48 hrs by SRB assay relative to untreated control; details: read-out: Activity; method in brief: as §1
# [3] = system: T47D; assay: Cytotoxicity against human T47D cells assessed as cell growth at 10 uM after 48 hrs by SRB assay relative to untreated control; details: read-out: Activity
# Method in brief: (§2)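 NCI-60 single-dose screen. Compounds were added to the cultures at 10 μM and incubated for 48 h. The end point was sulforhodamine B protein staining read spectrophotometrically. Growth is reported as percent of untreated control cells.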
# [4] = system: SF-539; assay: Cytotoxicity against human SF539 cells assessed as cell growth at 10 uM after 48 hrs by SRB assay relative to untreated control; details: SF-539, 48 h, read-out: Activity; method in brief: as §1
# [5] = system: MOLT-4; assay: Cytotoxicity against human MOLT4 cells assessed as cell growth at 10 uM after 48 hrs by SRB assay relative to untreated control; details: MOLT-4, 48 h, read-out: Activity; method in brief: as §1
# [6] = system: TK-10; assay: Cytotoxicity against human TK10 cells assessed as cell growth at 10 uM after 48 hrs by SRB assay relative to untreated control; details: TK-10, 48 h, read-out: Activity; method in brief: as §2
# [7] = system: HT-29; assay: Cytotoxicity against human HT-29 cells assessed as cell growth at 10 uM after 48 hrs by SRB assay relative to untreated control; details: HT-29, 48 h, read-out: Activity
# Method in brief: (§3)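 NCI-60 panel screen at a single concentration of 10 μM with 48 h incubation. Cell density measured by sulforhodamine B protein-binding dye and read spectrophotometrically. Growth expressed as percent of untreated control cells.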
# [8] = system: CCRF-CEM; assay: Cytotoxicity against human CCRF-CEM cells assessed as cell growth at 10 uM after 48 hrs by SRB assay relative to untreated control; details: read-out: Activity; method in brief: as §3
# [9] = system: SK-OV-3; assay: Cytotoxicity against human SKOV3 cells assessed as cell growth at 10 uM after 48 hrs by SRB assay relative to untreated control; details: SK-OV-3, 48 h, read-out: Activity; method in brief: as §2
# [10] = system: BT-549; assay: Cytotoxicity against human BT549 cells assessed as cell growth at 10 uM after 48 hrs by SRB assay relative to untreated control; details: BT-549, 48 h, read-out: Activity; method in brief: as §3
# [11] = system: SF-268; assay: Cytotoxicity against human SF268 cells assessed as cell growth at 10 uM after 48 hrs by SRB assay relative to untreated control; details: SF-268, 48 h, read-out: Activity; method in brief: as §1
# [12] = system: MDA-MB-435; assay: Cytotoxicity against human MDA-MB-435 cells assessed as cell growth at 10 uM after 48 hrs by SRB assay relative to untreated control; details: MDA-MB-435, 48 h, read-out: Activity; method in brief: as §1
# [13] = system: U-251; assay: Cytotoxicity against human U251 cells assessed as cell growth at 10 uM after 48 hrs by SRB assay relative to untreated control; details: U-251, 48 h, read-out: Activity; method in brief: as §2
# [14] = system: HCT-15; assay: Cytotoxicity against human HCT15 cells assessed as cell growth at 10 uM after 48 hrs by SRB assay relative to untreated control; details: HCT-15, 48 h, read-out: Activity; method in brief: as §3
# [15] = system: SW-620; assay: Cytotoxicity against human SW620 cells assessed as cell growth at 10 uM after 48 hrs by SRB assay relative to untreated control; details: SW-620, 48 h, read-out: Activity; method in brief: as §2
# [16] = system: 786-0; assay: Cytotoxicity against human […] cells assessed as cell growth at 10 uM after 48 hrs by SRB assay relative to untreated control; details: 786-0, 48 h, read-out: Activity; method in brief: as §3
# [17] = system: SF-295; assay: Cytotoxicity against human SF295 cells assessed as cell growth at 10 uM after 48 hrs by SRB assay relative to untreated control; details: SF-295, 48 h, read-out: Activity; method in brief: as §1
# [18] = system: RPMI-8226; assay: Cytotoxicity against human RPMI8226 cells assessed as cell growth at 10 uM after 48 hrs by SRB assay relative to untreated control; details: RPMI-8226, 48 h, read-out: Activity; method in brief: as §1
# [19] = system: HOP-92; assay: Cytotoxicity against human HOP92 cells assessed as cell growth at 10 uM after 48 hrs by SRB assay relative to untreated control; details: HOP-92, 48 h, read-out: Activity; method in brief: as §3
# [20] = system: ACHN; assay: Cytotoxicity against human ACHN cells assessed as cell growth at 10 uM after 48 hrs by SRB assay relative to untreated control; details: read-out: Activity; method in brief: as §3
# [21] = system: CAKI-1; assay: Cytotoxicity against human Caki1 cells assessed as cell growth at 10 uM after 48 hrs by SRB assay relative to untreated control; details: CAKI-1, 48 h, read-out: Activity; method in brief: as §3
# [22] = system: NCI-H226; assay: Cytotoxicity against human NCI-H226 cells assessed as cell growth at 10 uM after 48 hrs by SRB assay relative to untreated control; details: NCI-H226, 48 h, read-out: Activity; method in brief: as §1
# [23] = system: MCF7; assay: Cytotoxicity against human MCF7 cells assessed as cell growth at 10 uM after 48 hrs by SRB assay relative to untreated control; details: MCF7, 48 h, read-out: Activity; method in brief: as §3
# [24] = Cytotoxicity against human UO31 cells assessed as cell growth at 10 uM after 48 hrs by SRB assay relative to untreated control; details: UO-31, 48 h, read-out: Activity; method in brief: as §2
# [25] = system: M14; assay: Cytotoxicity against human M14 cells assessed as cell growth at 10 uM after 48 hrs by SRB assay relative to untreated control; details: M14, 48 h, read-out: Activity; method in brief: as §3
# [26] = system: Malme-3M; assay: Cytotoxicity against human MALME-3M cells assessed as cell growth at 10 uM after 48 hrs by SRB assay relative to untreated control; details: read-out: Activity; method in brief: as §3
# [27] = system: OVCAR-3; assay: Cytotoxicity against human OVCAR3 cells assessed as cell growth at 10 uM after 48 hrs by SRB assay relative to untreated control; details: OVCAR-3, 48 h, read-out: Activity; method in brief: as §1
# [28] = system: K562; assay: Cytotoxicity against human K562 cells assessed as cell growth at 10 uM after 48 hrs by SRB assay relative to untreated control; details: K562, 48 h, read-out: Activity; method in brief: as §3
# [29] = system: LOX IMVI; assay: Cytotoxicity against human LOXIMVI cells assessed as cell growth at 10 uM after 48 hrs by SRB assay relative to untreated control; details: read-out: Activity; method in brief: as §3
# [30] = Cytotoxicity against human UACC257 cells assessed as cell growth at 10 uM after 48 hrs by SRB assay relative to untreated control; details: UACC-257, 48 h, read-out: Activity; method in brief: as §2
# [31] = system: SNB-19; assay: Cytotoxicity against human SNB19 cells assessed as cell growth at 10 uM after 48 hrs by SRB assay relative to untreated control; details: SNB-19, 48 h, read-out: Activity; method in brief: as §2
# [32] = system: IGROV-1; assay: Cytotoxicity against human IGROV1 cells assessed as cell growth at 10 uM after 48 hrs by SRB assay relative to untreated control; details: IGROV-1, 48 h, read-out: Activity; method in brief: as §3
structure (smiles),measurement,setting,value
C[C@H]1NC(c2ccc(Br)cc2)=Nc2nc3ccccn3c2C1=O,growth at 10 µM,[1],94.5%
same,growth at 10 µM,[2],86.1%
same,growth at 10 µM,[3],85%
same,growth at 10 µM,[4],95.5%
same,growth at 10 µM,[5],79.7%
same,growth at 10 µM,[6],98.3%
same,growth at 10 µM,[7],104%
same,growth at 10 µM,[8],96.9%
same,growth at 10 µM,[9],97.8%
same,growth at 10 µM,[10],75.5%
same,growth at 10 µM,[11],99.8%
same,growth at 10 µM,[12],95.4%
same,growth at 10 µM,[13],101%
same,growth at 10 µM,[14],97.1%
same,growth at 10 µM,[15],97%
same,growth at 10 µM,[16],89.1%
same,growth at 10 µM,[17],96.9%
same,growth at 10 µM,[18],91%
same,growth at 10 µM,[19],66.6%
same,growth at 10 µM,[20],94%
same,growth at 10 µM,[21],93.2%
same,growth at 10 µM,[22],85.7%
same,growth at 10 µM,[23],65.1%
same,growth at 10 µM,[24],51.5%
same,growth at 10 µM,[25],99.2%
same,growth at 10 µM,[26],101%
same,growth at 10 µM,[27],95.9%
same,growth at 10 µM,[28],84.8%
same,growth at 10 µM,[29],92.3%
same,growth at 10 µM,[30],101%
same,growth at 10 µM,[31],92.5%
same,growth at 10 µM,[32],81.1%
Cc1ccccc1C1=Nc2nc3ccccn3c2C(=O)[C@H](Cc2ccccc2)N1,growth at 10 µM,[1],92.8%
same,growth at 10 µM,[2],106%
same,growth at 10 µM,[3],104%
same,growth at 10 µM,[4],99.4%
same,growth at 10 µM,[5],111%
same,growth at 10 µM,[6],138%
same,growth at 10 µM,[7],115%
same,growth at 10 µM,[8],105%
same,growth at 10 µM,[9],111%
same,growth at 10 µM,[10],96.9%
same,growth at 10 µM,[11],104%
same,growth at 10 µM,[12],98.8%
same,growth at 10 µM,[13],100%
same,growth at 10 µM,[14],100%
same,growth at 10 µM,[15],103%
same,growth at 10 µM,[16],101%
same,growth at 10 µM,[17],96.5%
same,growth at 10 µM,[18],98.4%
same,growth at 10 µM,[19],90.5%
same,growth at 10 µM,[20],94.5%
same,growth at 10 µM,[21],88.8%
same,growth at 10 µM,[22],99%
same,growth at 10 µM,[23],84.9%
same,growth at 10 µM,[24],80.6%
same,growth at 10 µM,[25],102%
same,growth at 10 µM,[26],109%
same,growth at 10 µM,[27],108%
same,growth at 10 µM,[28],113%
same,growth at 10 µM,[29],91.7%
same,growth at 10 µM,[30],87.3%
same,growth at 10 µM,[31],109%
same,growth at 10 µM,[32],108%
C[C@@H]1NC(c2ccc(Br)cc2)=Nc2nc3ccccn3c2C1=O,growth at 10 µM,[1],72.5%
same,growth at 10 µM,[2],74%
same,growth at 10 µM,[3],67.2%
same,growth at 10 µM,[4],74.7%
same,growth at 10 µM,[5],57.5%
same,growth at 10 µM,[6],110%
same,growth at 10 µM,[7],17.5%
same,growth at 10 µM,[8],79.4%
same,growth at 10 µM,[9],72%
same,growth at 10 µM,[10],49.3%
same,growth at 10 µM,[11],83.4%
same,growth at 10 µM,[12],-13%
same,growth at 10 µM,[13],54%
same,growth at 10 µM,[14],30.8%
same,growth at 10 µM,[15],38%
same,growth at 10 µM,[16],83.1%
same,growth at 10 µM,[17],40.9%
same,growth at 10 µM,[18],94%
same,growth at 10 µM,[19],59.5%
same,growth at 10 µM,[20],69.2%
same,growth at 10 µM,[21],44.1%
same,growth at 10 µM,[22],68.3%
same,growth at 10 µM,[23],20.9%
same,growth at 10 µM,[24],62%
same,growth at 10 µM,[25],31.8%
same,growth at 10 µM,[26],51.8%
same,growth at 10 µM,[27],17.3%
same,growth at 10 µM,[28],24.3%
same,growth at 10 µM,[29],52.4%
same,growth at 10 µM,[30],70%
same,growth at 10 µM,[31],82.6%
same,growth at 10 µM,[32],43.1%
O=C1c2c(nc3ccccn23)N=C(c2ccccc2)N2CCC[C@@H]12,growth at 10 µM,[1],98.7%
same,growth at 10 µM,[2],106%
same,growth at 10 µM,[3],93.6%
same,growth at 10 µM,[4],89.8%
same,growth at 10 µM,[5],111%
same,growth at 10 µM,[6],124%
same,growth at 10 µM,[7],114%
same,growth at 10 µM,[8],104%
same,growth at 10 µM,[9],103%
same,growth at 10 µM,[10],99.1%
same,growth at 10 µM,[11],97.8%
same,growth at 10 µM,[12],101%
same,growth at 10 µM,[13],96.2%
same,growth at 10 µM,[14],93.8%
same,growth at 10 µM,[15],102%
same,growth at 10 µM,[16],97.9%
same,growth at 10 µM,[17],103%
same,growth at 10 µM,[18],96.5%
same,growth at 10 µM,[19],82.7%
same,growth at 10 µM,[20],97.9%
same,growth at 10 µM,[21],95.4%
same,growth at 10 µM,[22],94.9%
same,growth at 10 µM,[23],93%
same,growth at 10 µM,[24],88.7%
same,growth at 10 µM,[25],96.5%
same,growth at 10 µM,[26],102%
same,growth at 10 µM,[27],105%
same,growth at 10 µM,[28],124%
same,growth at 10 µM,[29],90.1%
same,growth at 10 µM,[30],94.5%
same,growth at 10 µM,[31],103%
same,growth at 10 µM,[32],114%

# — ChEMBL document CHEMBL3124806, “Imidazopyridine-fused [1,3]-diazepinones: synthesis and antiproliferative activity” (Eur J Med Chem, 2014)
